Test results reported in ChEMBL document CHEMBL1909500, “Synthesis and in vitro anticancer activity of 6,7-methylenedioxy (or 5-hydroxy-6-methoxy)-2-(substituted selenophenyl)quinolin-4-one analogs” (Eur J Med Chem, 2011).
Activity calls are given as the source filed them. The rule behind the calls is not given here.

Tests used:
SNB-75 = assay: Anticancer activity against human SNB75 cells after 48 hrs by MTT assay; assay type: functional; settings: SNB-75, 48 h
ACHN = assay: Anticancer activity against human ACHN cells after 48 hrs by MTT assay; assay type: functional
OVCAR-8 = assay: Anticancer activity against human OVCAR8 cells after 48 hrs by MTT assay; assay type: functional; settings: OVCAR-8, 48 h
[1] = Cytotoxicity against human Hep3B cells after 48 hrs by MTT assay; assay type: functional, cell-based, Hep 3B2
How it was run: (§1)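 Hep 3B (hepatoma) or Detroit 551 (normal skin) cells, grown at 37 °C and 5% CO₂ in DMEM with 10% FBS, penicillin/streptomycin and 1% L-glutamine, were used in log phase. Cells were exposed to vehicle or compound for 48 h. Growth was read by MTT reduction at 570 nm, and IC50 was calculated.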

SW-620 = assay: Anticancer activity against human SW620 cells after 48 hrs by MTT assay; assay type: functional; settings: SW-620, 48 h
OVCAR-5 = assay: Anticancer activity against human OVCAR5 cells after 48 hrs by MTT assay; assay type: functional; settings: OVCAR-5, 48 h
HCT-116 = assay: Anticancer activity against human HCT116 cells after 48 hrs by MTT assay; assay type: functional; settings: HCT-116, 48 h
MDA-MB-468 = assay: Anticancer activity against human MDA-MB-468 cells after 48 hrs by MTT assay; assay type: functional; settings: MDA-MB-468, 48 h
Detroit 551 = assay: Cytotoxicity against human Detroit 551 cells after 48 hrs by MTT assay; assay type: cell-based; settings: Detroit 551, 48 h; how it was run: as §1
UACC-62 = assay: Anticancer activity against human UACC62 cells after 48 hrs by MTT assay; assay type: functional; settings: UACC-62, 48 h
HL-60 [2] = assay: Cell cycle arrest in human HL60 assessed as cell accumulation in Sub-G1 phase at 1 uM after 24 hrs pretreated with pan-caspase inhibitor z-VAD-fmk for 3 hrs by propidium iodide staining-based flow cytometric analysis; assay type: functional; design: scale not given: the % may be the effect or the level left
How it was run: (§2)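 HL-60 cells were preincubated for 3 h with or without the pan-caspase inhibitor z-VAD-fmk, then co-exposed to compound at 1 μM for 24 h. Cells were washed in PBS and fixed overnight in ice-cold 70% ethanol at −20 °C. They were stained for 30 min in the dark with propidium iodide 4 μg/mL, 0.1 mg/ml RNase and 1% Triton X-100. DNA content was read on a FACScan flow cytometer.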

OVCAR-3 = assay: Anticancer activity against human OVCAR3 cells after 48 hrs by MTT assay; assay type: functional; settings: OVCAR-3, 48 h
A549 = assay: Anticancer activity against human A549 cells after 48 hrs by MTT assay; assay type: functional; settings: A549, 48 h
HL-60 [3] = assay: Induction of apoptosis in human HL60 cells assessed as PARP cleavage at 0.1 to 1.0 uM after 24 hrs by Western blot analysis; assay type: functional, cell-based
How it was run: (§3)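 HL-60 cells at 2 × 10⁵/mL were exposed to the indicated concentrations for 24 h, washed in PBS and lysed for total protein. Immunoblots used HRP-linked secondary antibodies with ECL detection. Cyclin B1, CDK1, caspase-3 (17 kDa active form) and PARP (85 kDa fragment) were quantified and normalised to β-actin.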

SN12C = assay: Anticancer activity against human SN12C cells after 48 hrs by MTT assay; assay type: functional
HT-29 = assay: Anticancer activity against human HT-29 cells after 48 hrs by MTT assay; assay type: functional; settings: HT-29, 48 h
HL-60 [4] = assay: Cell cycle arrest in human HL60 assessed as cell accumulation in S phase at 1 uM after 24 hrs pretreated with pan-caspase inhibitor z-VAD-fmk for 3 hrs by propidium iodide staining-based flow cytometric analysis; assay type: functional; design: scale not given: the % may be the effect or the level left; how it was run: as §2
NCI-H460 = assay: Cytotoxicity against human H460 cells after 48 hrs by MTT assay; assay type: functional, cell-based; settings: NCI-H460, 48 h
How it was run: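 H460 or HL-60 cells were exposed to vehicle or compound for 48 h. Growth was read by MTT reduction at 570 nm, and IC50 was calculated.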

SF-539 = assay: Anticancer activity against human SF539 cells after 48 hrs by MTT assay; assay type: functional; settings: SF-539, 48 h
HL-60 [5] = assay: Cell cycle arrest in human HL60 assessed as cell accumulation in G0/G1 phase at 1 uM after 24 hrs pretreated with pan-caspase inhibitor z-VAD-fmk for 3 hrs by propidium iodide staining-based flow cytometric analysis; assay type: functional; design: scale not given: the % may be the effect or the level left; how it was run: as §2
SF-295 = assay: Anticancer activity against human SF295 cells after 48 hrs by MTT assay; assay type: functional; settings: SF-295, 48 h
HL-60 [6] = assay: Growth inhibition of human HL60 cells after 24 to 48 hrs by trypan blue exclusion assay; assay type: functional, cell-based
How it was run: (§4)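 HL-60 cells were given the indicated concentrations for 24 h and 48 h. Viable cells were counted by trypan blue exclusion. Values are mean ± SD of four independent experiments.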

HCC 2998 = assay: Anticancer activity against human HCC2998 cells after 48 hrs by MTT assay; assay type: functional; settings: HCC 2998, 48 h
DU-145 = assay: Anticancer activity against human DU145 cells after 48 hrs by MTT assay; assay type: functional; settings: DU-145, 48 h
OVCAR-4 = assay: Anticancer activity against human OVCAR4 cells after 48 hrs by MTT assay; assay type: functional; settings: OVCAR-4, 48 h
HL-60 [7] = assay: Induction of cell cycle arrest at G2/M phase in human HL60 cells assessed as increase in cyclin B1 expression at 0.1 to 1.0 uM after 24 hrs by Western blot analysis; assay type: functional, cell-based; how it was run: as §3
EKVX = assay: Anticancer activity against human EKVX cells after 48 hrs by MTT assay; assay type: functional
HL-60 [8] = assay: Cell cycle arrest in human HL60 assessed as cell accumulation in G2/M phase at 1 uM after 24 hrs pretreated with pan-caspase inhibitor z-VAD-fmk for 3 hrs by propidium iodide staining-based flow cytometric analysis; assay type: functional; design: scale not given: the % may be the effect or the level left; how it was run: as §2
HL-60 [9] = assay: Growth inhibition of human HL60 cells at 0.1 to 1 uM by trypan blue exclusion assay; assay type: functional, cell-based; settings: TDE = time-dependent effect; how it was run: as §4
[10] = read-out: pLC50 (the source's name) (converted)

SMILES: Cc1ccc(-c2cc(=O)c3cc4c(cc3[nH]2)OCO4)[se]1
- GI50 (SNB-75): 275 nM
- CC50 (SNB-75; [10]): > 100000 nM
- TGI (SNB-75; read-out: pTGI): > 100000 nM
- GI50 (ACHN): 759 nM
- CC50 (ACHN; [10]): > 100000 nM
- TGI (ACHN; read-out: pTGI): > 100000 nM
- GI50 (OVCAR-8): 339 nM
- CC50 (OVCAR-8; [10]): > 100000 nM
- TGI (OVCAR-8; read-out: pTGI): > 100000 nM
- IC50 [1]: 200 nM
- GI50 (SW-620): 407 nM
- CC50 (SW-620; [10]): > 100000 nM
- TGI (SW-620; read-out: pTGI): > 100000 nM
- GI50 (OVCAR-5): 1700 nM
- CC50 (OVCAR-5; [10]): > 100000 nM
- TGI (OVCAR-5; read-out: pTGI): > 100000 nM
- GI50 (HCT-116): 288 nM
- CC50 (HCT-116; [10]): > 100000 nM
- TGI (HCT-116; read-out: pTGI): > 100000 nM
- GI50 (MDA-MB-468): 562 nM
- CC50 (MDA-MB-468; [10]): > 100000 nM
- TGI (MDA-MB-468; read-out: pTGI): > 100000 nM
- IC50 (Detroit 551): > 25000 nM
- GI50 (UACC-62): 398 nM
- CC50 (UACC-62; [10]): > 100000 nM
- TGI (UACC-62; read-out: pTGI): > 100000 nM
- Activity (HL-60 [2]): 10.2%
- GI50 (OVCAR-3): 240 nM
- TGI (OVCAR-3; read-out: pTGI (converted)): 457 nM
- GI50 (A549): 245 nM
- CC50 (A549; [10]): > 100000 nM
- TGI (A549; read-out: pTGI (converted)): 646 nM
- Activity (HL-60 [3]): Active
- GI50 (SN12C): 603 nM
- CC50 (SN12C; [10]): > 100000 nM
- TGI (SN12C; read-out: pTGI): > 100000 nM
- GI50 (HT-29): 269 nM
- CC50 (HT-29; [10]): > 100000 nM
- TGI (HT-29; read-out: pTGI): > 100000 nM
- Activity (HL-60 [4]): 36.2%
- IC50 (NCI-H460): 400 nM
- GI50 (SF-539): 245 nM
- CC50 (SF-539; [10]): > 100000 nM
- TGI (SF-539; read-out: pTGI (converted)): 708 nM
- Activity (HL-60 [5]): 8.3%
- GI50 (SF-295): 347 nM
- CC50 (SF-295; [10]): > 100000 nM
- TGI (SF-295; read-out: pTGI): > 100000 nM
- growth inhibition (GI) (HL-60 [6]): Dose-dependent effect
- GI50 (HCC 2998): 288 nM
- CC50 (HCC 2998; [10]): > 100000 nM
- TGI (HCC 2998; read-out: pTGI): > 100000 nM
- GI50 (DU-145): 302 nM
- CC50 (DU-145; [10]): > 100000 nM
- TGI (DU-145; read-out: pTGI): > 100000 nM
- GI50 (OVCAR-4): 575 nM
- CC50 (OVCAR-4; [10]): > 100000 nM
- TGI (OVCAR-4; read-out: pTGI): > 100000 nM
- Activity (HL-60 [7]): Active
- GI50 (EKVX): 617 nM
- CC50 (EKVX; [10]): > 100000 nM
- TGI (EKVX; read-out: pTGI): > 100000 nM
- Activity (HL-60 [8]): 55.5%
- growth inhibition (GI) (HL-60 [9]): tde
